Bioassay records deposited in PubChem BioAssay by Sanford-Burnham Center for Chemical Genomics.
SENP8 block-1 = SENP8 (human) protease inhibition | AID 602440 | 360,000 tested, 0.64% active | recombinant SENP8, Nedd8 substrate fluorescence | inhibition, % at 20 µM; in the data active = inhibition mostly above about 40%, no sharp cut-off; inactive = mostly below about 27%
SENP6 inh = SENP6 protease inhibition | Q9GZR1 | Recombinant SENP6 catalytic domain, aminoluciferin luminescence | inhibition, % at 10 µM | 330,000 tested, 1.8% active;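 active = inhibition above about 50% at the single tested dose, limit read from the data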
SENP8 block-2 = SENP8 protease inhibition; Q96LD8; purified SENP8, Z-RLRGG-aminoluciferin cleavage, luminescence; inhibition, % at 10 µM; 330,000 tested, 1.2% active; AID 2540; in the data active = inhibition above about 50%
UBC13 inh = inhibitors of human UBC13 polyubiquitin chain formation; inhibition, % at 20 µM; TR-FRET; 330,000 tested, 0.47% active; in the data active = inhibition above about 45%, passing the limit was not always enough
Target sequence (P61088 whole entry, looked up): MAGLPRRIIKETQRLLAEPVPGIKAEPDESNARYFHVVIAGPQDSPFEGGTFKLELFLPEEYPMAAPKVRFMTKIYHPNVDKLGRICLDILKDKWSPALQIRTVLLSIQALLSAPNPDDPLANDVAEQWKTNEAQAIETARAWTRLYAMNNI
Apaf1 inhib = human Apaf-1 inhibition; O14727; reconstituted apoptosome caspase-3 activity, DEVD-Rh110 fluorescence; inhibition, % at 20 µM; 330,000 tested, 0.71% active; active = inhibition of at least 40% at 20 µM
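Material: reconstituted apoptosome with Apaf-1, cytochrome c, caspase-9, procaspase-3, dATP / Buffer or medium: pH 7.5 Hepes buffer with CHAPS, BSA, DTT / Also added: cytochrome c with DEVD-Rh110 / Schedule: compound with Apaf-1, dATP, procaspase-3 30 min, then 50 min reaction, room temperature / Technique: rhodamine 110 fluorescence at Ex 480/Em 540 nm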
SENP7 inh = SENP7 protease inhibition. Q9BQF6. recombinant SENP7, Z-RLRGG-aminoluciferin luminescence, 40 min. inhibition, % at 5 µM. 330,000 tested, 1.5% active. AID 434973;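 active = inhibition above about 50% at the single test dose, limit read from the data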
Target sequence (Q9BQF6 706-1050 limits assumed): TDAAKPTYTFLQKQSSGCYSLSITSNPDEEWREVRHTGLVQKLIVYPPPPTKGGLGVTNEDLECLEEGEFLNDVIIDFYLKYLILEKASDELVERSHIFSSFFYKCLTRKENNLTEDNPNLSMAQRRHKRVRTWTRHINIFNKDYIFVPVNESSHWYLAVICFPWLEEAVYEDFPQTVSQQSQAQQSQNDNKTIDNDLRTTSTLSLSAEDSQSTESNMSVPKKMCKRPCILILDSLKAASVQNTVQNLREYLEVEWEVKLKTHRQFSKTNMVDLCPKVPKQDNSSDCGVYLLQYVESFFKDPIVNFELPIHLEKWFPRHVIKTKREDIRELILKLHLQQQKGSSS
SENP8 conf = human SENP8 inhibition, confirmed; 6,200 tested, 40% active; shares compounds with SENP7 inh; Recombinant SENP8, Z-RLRGG-aminoluciferin luminescence, 60 min; inhibition, % at 12.5 µM;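 active = mean inhibition across replicates above about 50%, limit read from the data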
SENP6 conf = human SENP6 inhibition, confirmed | shares compounds with SENP7 inh | recombinant SENP6, Z-RLRGG-aminoluciferin luminescence | inhibition, % at 12.5 µM | 6,200 tested, 58% active
SENP7 confirm = confirmation of human SENP7 protease inhibitors; shares compounds with SENP7 inh; recombinant SENP7, Z-RLRGG-aminoluciferin luminescence, 40 min; inhibition, % at 12.5 µM; 6,200 tested, 69% active
Casp3 SENP sel = caspase-3 inhibition (SENP selectivity assay) | shares compounds with SENP7 inh | purified caspase-3, Z-DEVD-aminoluciferin luminescence, 60 min | inhibition, % at 12.5 µM | 6,200 tested, 60% active;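 active = mean inhibition above about 50%, limit read from the data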
SENP luc ctr = interferes with luciferase luminescence in SENP counter-screen; Pre-incubated SENP8/Z-RLRGG-aminoluciferin, luciferase luminescence interference; inhibition, % at 12.5 µM; 6,200 tested, 39% active; shares compounds with SENP7 inh; AID 488919;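 active = mean inhibition above about 50% when retested at one dose, limit read from the data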
Casp3 counter = inhibits human caspase-3 in UBC13 counter-screen | shares compounds with UBC13 inh | Recombinant caspase-3, Caspase-Glo 3/7 luminescence, 60 min | inhibition, % at 20 µM | 1,400 tested, 4% active | AID 488856;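 active = mean inhibition across replicates above about 26%, limit read from the data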
UBC13 conf = human UBC13 polyubiquitin inhibition, confirmed; shares compounds with UBC13 inh; UBC13 polyubiquitination, TR-FRET, biochemical; inhibition, % at 10 µM; 1,400 tested, 68% active; AID 488859; in the data active = inhibition above about 45%
Apaf-1 inh conf = confirmation of Apaf-1 inhibitors. shares compounds with Apaf1 inhib. reconstituted apoptosome, caspase-3 DEVD-Rh110 fluorescence. inhibition, % at 20 µM. 1,800 tested, 25% active. AID 504614;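 active = mean inhibition of at least 40% at 20 µM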
Rh110 interf inh = interferes with Rh110 fluorescence, flagging false Apaf-1 inhibitors. AID 504615. shares compounds with Apaf1 inhib. activation (fluorescence interference), % at 20 µM. Rh110 fluorescence interference, quenched caspase reaction. 1,800 tested, under 10 active;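 active = signal rise of 40% or more at 20 µM, treated as a fluorescence artifact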
Apaf1 inh interf = Apaf-1 inhibitor counter-screen fluorescence artifact; shares compounds with Apaf1 inhib; fluorescence interference counterscreen, Apaf-1 assay format; IC50, µM; 460 tested, under 10 active; AID 588538; call rule not given here
A number is an active result; – = inactive; · = not tested or not shown. Most compounds without a hit are left out; they make up all but 3.1% or so of the library.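 The calls were made as follows, unless noted: active = mean inhibition above about 50% in the one-dose retest (limit read from the data); inactive = the rest.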

SMILES | SENP8 block-1 | SENP6 inh | SENP8 block-2 | UBC13 inh | Apaf1 inhib | SENP7 inh | SENP8 conf | SENP6 conf | SENP7 confirm | Casp3 SENP sel | SENP luc ctr | Apaf-1 inh conf | Rh110 interf inh | others
CO[C@H]1C=CCCC=CC(=O)O[C@H]([C@H](C)C(=O)CCCC2CC(=O)NC(=O)C2)C(C)=C[C@@H](C)[C@@H]1O | – | · | · | · | · | · | · | · | · | · | · | · | ·
COc1cc2c(cc1OC)-c1c(OC)c(OC)cc3c1[C@H](C2)N(C)CC3 | – | 83 | – | – | 95 | 52 | – | 66 | – | – | – | 96 | – | Apaf1 inh interf=–
COc1cccc(N2C(=O)NC(=O)/C(=C/c3ccc4c(c3)Cc3ccccc3-4)C2=O)c1 | – | – | – | – | – | – | · | · | · | · | · | · | ·
COCCNC(=O)c1c(N)n(CCC(C)C)c2nc3ccccc3nc12 | – | 86 | 81 | – | 82 | – | – | – | – | – | – | – | –
Cc1ccccc1OP(=O)(Oc1ccccc1C)N1CCOCC1 | – | · | · | · | · | · | · | · | · | · | · | · | ·
Cc1nc2cc(OC(=O)N(C)Cc3cccc(-c4ccncc4)c3)ccc2s1 | – | · | · | · | · | · | · | · | · | · | · | · | ·
Cc1ccc(C(=O)N[C@@H](C)CN2C3=NC[C@@H](Cc4ccccc4)N3C[C@H]2Cc2ccc(O)cc2)cc1Br | · | – | – | 77 | – | – | · | · | · | · | · | · | · | Casp3 counter=–;UBC13 conf=76
COc1ccc2c(c1)c(C(=O)O)c(C)n2CC(C)C | – | – | – | – | – | – | · | · | · | · | · | · | ·
COc1ccc(-n2nnnc2C(c2ccccc2OC(F)(F)F)N2CCC3(CC2)C(=O)NCN3c2ccccc2)cc1 (stereo not drawn) | – | · | · | · | · | · | · | · | · | · | · | · | ·
CC(C)CNC(=O)c1c(N)n(Cc2ccc3c(c2)OCO3)c2nc3ccccc3nc12 | – | 91 | 91 | – | 96 | 73 | – | – | – | – | – | – | –
O=C1NC(=S)N(c2ccc(F)cc2)C(=O)/C1=C\c1ccoc1 | – | · | · | · | · | · | · | · | · | · | · | · | ·
O=C(C(=O)N1CCOCC1)c1cn(Cc2ccccc2Cl)c2ccccc12 | – | – | – | 54 | – | – | · | · | · | · | · | · | · | Casp3 counter=–;UBC13 conf=53
CCCNC(=O)c1c(N)n(Cc2ccc3c(c2)OCO3)c2nc3ccccc3nc12 | – | 54 | 53 | – | 83 | – | – | – | – | – | – | – | –
CN(C)C(=O)Oc1cccc(-c2cn3cc(Cl)ccc3n2)c1 | – | – | – | – | – | – | · | · | · | · | · | · | ·
NC(N)=Nc1ccc2[nH]c3c(c2c1)C[C@@]1(O)[C@H]2Cc4ccc(O)c5c4[C@@]1(CCN2CC1CC1)[C@H]3O5 | – | – | – | 53 | – | – | · | · | · | · | · | · | · | Casp3 counter=–;UBC13 conf=–
Cc1ccc2c(c1)C1CN(C)CCC1N2C(=O)CCCN1C(=O)c2cccc3cccc(c23)C1=O (stereo not drawn) | – | – | – | 89 | – | – | · | · | · | · | · | · | · | Casp3 counter=–;UBC13 conf=101
